# Measurements published in ChEMBL document CHEMBL2203131, “An unusually cold active nitroreductase for prodrug activations” (Bioorg Med Chem, 2012).
# How the values were obtained:
# [1] = Ratio of apparent Kcat/apparent Km for Escherichia coli NfsB to apparent Kcat/apparent Km for Staphylococcus saprophyticus ATCC 15305 Ssap-NtrB; type: ADME
# [2] = Ratio of apparent Kcat to apparent Km for Escherichia coli NfsB-mediated prodrug conversion using NADH as cofactor by steady state kinetics analysis; type: ADME
# [3] = Ratio of apparent Kcat to apparent Km for Escherichia coli NfsB-mediated prodrug conversion using NADPH as cofactor by steady state kinetics analysis; type: ADME
# [4] = Prodrug conversion in Tris-HCl buffer using NADH as cofactor assessed as Escherichia coli NfsB-mediated reduction by steady state kinetics analysis; type: ADME; conditions: for Km: read-out: Km(app)
# [5] = Prodrug conversion in Tris-HCl buffer using NADPH as cofactor assessed as Escherichia coli NfsB-mediated reduction by steady state kinetics analysis; type: ADME; conditions: for Km: read-out: Km(app)
# [6] = Ratio of apparent Kcat to apparent Km for Staphylococcus saprophyticus ATCC 15305 Ssap-NtrB-mediated reduction by steady state kinetics analysis; type: ADME
# How it was run: (§1)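 Steady-state kinetics with purified His6-Ssap-NtrB used CB1954 at 0.05–4 mM or a series of SN23862 concentrations in 50 mM Tris-Cl pH 7.0 containing 4% DMSO. Parameters came from nonlinear Michaelis–Menten fitting. One unit is defined as 1 µmol substrate converted per min, and specific activity was expressed per mg active enzyme.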
# [7] = Prodrug conversion in Tris-HCl buffer assessed as Staphylococcus saprophyticus ATCC 15305 Ssap-NtrB-mediated reduction by steady state kinetics analysis; type: ADME; conditions: for Km: read-out: Km(app); how it was run: as §1
# [8] = system: Staphylococcus saprophyticus; assay: Activity of Staphylococcus saprophyticus ATCC 15305 Ssap-NtrB assessed as residual activity measured for 10 mins at 3 degC by spectrophotometric analysis
# [9] = Prodrug conversion in sodium phosphate buffer using NAD(P)H as cofactor assessed as Bacillus amyloliquefaciens CAMR 0454 ywrO-mediated reduction by steady state kinetics analysis; type: ADME
# [10] = Prodrug conversion in Tris-HCl buffer assessed as Staphylococcus saprophyticus ATCC 15305 Ssap-NtrB-mediated reduction after 30 mins by HPLC analysis; type: ADME; conditions: 0.5 h
# How it was run: (§2)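 CB1954 (1 mM final) or SN23862 (80 µM) was incubated in degassed 50 mM Tris-Cl pH 7.0, kept anaerobic by nitrogen bubbling, with 50 µg/ml Ssap-NtrB and 3.4 mM NADPH for at least 30 min at 18–20 °C. Reactions were stopped with ice-cold methanol, held at −80 °C, then centrifuged. Products were resolved by reverse-phase C18 HPLC with an acetonitrile–water gradient. Detection was at 260/420 nm, or 390/450 nm for SN23862.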
# [11] = system: Staphylococcus saprophyticus; assay: Activity of Staphylococcus saprophyticus ATCC 15305 Ssap-NtrB assessed as residual activity measured for 10 mins at 15 degC by spectrophotometric analysis
# [12] = Ratio of apparent Km for Escherichia coli NfsB-mediated prodrug conversion to apparent Km for Staphylococcus saprophyticus ATCC 15305 Ssap-NtrB-mediated prodrug conversion; type: ADME
# [13] = Prodrug conversion in buffer using NADH as cofactor assessed as Escherichia coli AzoR-mediated reduction by steady state kinetics analysis; type: ADME
# [14] = Ratio of apparent Kcat to apparent Km for Escherichia coli AzoR-mediated prodrug conversion using NADPH as cofactor by steady state kinetic analysis; type: ADME
# [15] = Prodrug conversion in buffer using NADPH as cofactor assessed as Escherichia coli AzoR-mediated reduction by steady state kinetics analysis; type: ADME
# [16] = Ratio of apparent Kcat to apparent Km for Escherichia coli NfsA-mediated prodrug conversion using NADPH as cofactor by steady state kinetic analysis; type: ADME
# [17] = Prodrug conversion in buffer using NADPH as cofactor assessed as Escherichia coli NfsA-mediated reduction by steady state kinetics analysis; type: ADME
# [18] = Ratio of apparent Kcat to apparent Km for Bacillus amyloliquefaciens CAMR 0454 ywrO-mediated prodrug conversion using NADPH as cofactor by steady state kinetic analysis; type: ADME
# [19] = Prodrug conversion in sodium phosphate buffer using NADPH as cofactor assessed as Bacillus amyloliquefaciens CAMR 0454 ywrO-mediated reduction by steady state kinetics analysis; type: ADME
# [20] = Prodrug conversion in Tris-HCl buffer assessed as Staphylococcus saprophyticus ATCC 15305 Ssap-NtrB-mediated [5-(aziridin-1-yl)-2-hydroxyamino-4-nitrobenzamide] formation after 30 mins by HPLC analysis; type: ADME; conditions: 0.5 h; how it was run: as §2
# [21] = Prodrug conversion in Tris-HCl buffer assessed as Staphylococcus saprophyticus ATCC 15305 Ssap-NtrB-mediated [5-(aziridin-1-yl)-4-hydroxyamino-2-nitrobenzamide] formation after 30 mins by HPLC analysis; type: ADME; conditions: 0.5 h; how it was run: as §2
# [22] = Ratio of apparent Kcat to apparent Km for Escherichia coli AzoR-mediated prodrug conversion using NADH as cofactor by steady state kinetic analysis; type: ADME
structure (smiles),measurement,setting,value
NC(=O)N/N=C/c1ccc([N+](=O)[O-])o1 [NITROFURAZONE],Ratio,[1],1.4
same,Kcat/Km,[2],66875 M⁻¹ s⁻¹
same,Kcat/Km,[3],61764 M⁻¹ s⁻¹
same,Kcat(app),[4],10.7 s⁻¹
same,Km,[4],160 µM
same,Kcat(app),[5],10.5 s⁻¹
same,Km,[5],170 µM
same,Kcat/Km,[6],44180 M⁻¹ s⁻¹
same,Kcat(app),[7],2.2 s⁻¹
same,Km,[7],49.8 µM
NC(=O)c1cc(N(CCCl)CCCl)c([N+](=O)[O-])cc1[N+](=O)[O-],Activity,[8],60%
same,Drug metabolism,[9],Not Active
same,Kcat/Km,[6],9350 M⁻¹ s⁻¹
same,Kcat(app),[7],0.77 s⁻¹
same,Km,[7],82.4 µM
same,Drug metabolism,[10],Active
same,Activity,[11],60%
NC(=O)c1cc(N2CC2)c([N+](=O)[O-])cc1[N+](=O)[O-] [TRETAZICAR],Ratio,[12],20
same,Activity,[8],55%
same,Kcat(app),[13],0.15 s⁻¹
same,Km,[13]; read-out: Km(app),6600 µM
same,Kcat/Km,[14],110 M⁻¹ s⁻¹
same,Kcat(app),[15],0.15 s⁻¹
same,Km,[15]; read-out: Km(app),1400 µM
same,Kcat/Km,[16],73000 M⁻¹ s⁻¹
same,Kcat(app),[17],16 s⁻¹
same,Km,[17]; read-out: Km(app),220 µM
same,Kcat/Km,[18],13268 M⁻¹ s⁻¹
same,Kcat(app),[19],8.2 s⁻¹
same,Km,[19]; read-out: Km(app),618 µM
same,Kcat/Km,[2],5600 M⁻¹ s⁻¹
same,Kcat/Km,[3],7300 M⁻¹ s⁻¹
same,Kcat(app),[4],62 s⁻¹
same,Km,[4],11000 µM
same,Kcat(app),[5],26 s⁻¹
same,Km,[5],3600 µM
same,Kcat/Km,[6],2120 M⁻¹ s⁻¹
same,Kcat(app),[7],2.26 s⁻¹
same,Km,[7],1070 µM
same,Drug metabolism,[20],Active
same,Drug metabolism,[21],Active
same,Kcat/Km,[22],23 M⁻¹ s⁻¹
same,Activity,[11],55%
